Measurements reported in PMC3729426 (Chemistry (Weinheim an der Bergstrasse, Germany), 2012).
Ends that are not written are not given here. Lumi4(Tb) = Lumi4(Tb) terbium luminescent complex

Key:
MDCKII cells [1] = assay type: cell-based, canine; conditions: summary of microscopic observations at higher concentrations
Procedure, shortened: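 MDCKII cells were incubated 30 min at 37 °C in DMEM with FBS, or serum-free, with Tb3+ complex–peptide conjugates at 5, 20 or 60 μM. In one condition, 5 μM conjugate was combined with 30 μM unconjugated Arg9. Live cells were imaged by time-gated luminescence microscopy (10 μs delay, λex 365 nm, λem 540 ± 10 nm) to score punctate versus diffuse cytoplasmic/nuclear distribution.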

MDCKII cells [2] = tested on: MDCKII cells

3: an N-terminal fusion of Lumi4(Tb) to Tat (49–57) ({Lumi4(Tb)}-RKKRRQRRR; UniProt P04608 49-57, looked up, fragment) [compound 3]
mechanism of delivery mediated by the CPP (MDCKII cells [1]): non-endocytic, cytoplasmic delivery

17: cysteine amide-linked heterodimer of Lumi4 and TEGTMP coupled via a disulfide bond to the peptide Cys-TAT(47–57)-Lys(FAM) [compound 17]
intracellular disulfide reduction observed microscopically (MDCKII cells [2]): its disulfide bond is reduced in the cytoplasm and nucleus
fluorescein signal distribution immediately after washing (MDCKII cells [2]; MDCKII cells, 17 (10 μM), serum-free medium, 10 min, 37 °C, continuous wave fluorescence): primarily diffuse throughout the cytoplasm and nucleus
fluorescein signal distribution 2 h post-wash (MDCKII cells [2]; MDCKII cells, 17 (10 μM), serum-free medium, 10 min, imaged 2 h post-wash): punctate staining pattern predominant
Tb3+-to-fluorescein LRET emission ratio (520 nm/540 nm), 2 h post-wash versus immediate (MDCKII cells [2]; MDCKII cells, nuclear region, 17 (10 μM), 4 separate experiments): significantly reduced
mechanism of delivery mediated by the CPP (MDCKII cells [1]): non-endocytic, cytoplasmic delivery
